# Published values from different studies.
# TEC: Tyrosine-protein kinase Tec (TEC, Homo sapiens, UniProt P42680)
# TEC phosphorylated: Tyrosine-protein kinase Tec, phosphorylated (TEC, Homo sapiens, UniProt P42680)
Structure (SMILES),target,assay,conditions,measurement,result
CCCS(=O)(=O)Nc1ccc(F)c(C(=O)c2c[nH]c3ncc(-c4ccc(Cl)cc4)cc23)c1F,TEC,"enzyme activity, inhibitor",1 µM,inhibition,< 10%
c1nc2c(Nc3ccc4c(c3)OCCO4)nc(Nc3ccc4c(c3)OCCO4)nc2[nH]1,TEC,"enzyme activity, inhibitor",10 µM,activity vs control,2.5%
CC(C)(C)c1nc(-c2cccc(NS(=O)(=O)c3c(F)cccc3F)c2F)c(-c2ccnc(N)n2)s1,TEC,"enzyme activity, inhibitor, radiometric",1 µM,remaining activity,87%
CC(=O)C1=C(C)N(c2cccc(C(F)(F)F)c2)C(=O)N[C@@H]1c1ccc(C#N)nc1,TEC,"binding, competition with immobilised ligand",1 µM,remaining binding,100%
CCOc1cc(-c2nncn2C)ccc1Nc1ncc2cc(C)nc(NCC(C)(C)C)c2n1,TEC,"cell-free assay, TR-FRET",1 µM,inhibition,≤ 15%
CCCOc1ccc([C@@H]2[C@@H](C(=O)O)[C@H](c3ccc4c(c3)OCO4)CN2CC(=O)Nc2c(CC)cccc2CC)cc1,TEC,"binding, competition with immobilised ligand",1 µM,remaining binding,96%
C[S+]([O-])c1ccc(-c2nc(-c3ccncc3)c(-c3ccc(F)cc3)[nH]2)cc1 (centres unmarked),TEC,cell-free assay,0.5 µM,remaining signal,113%
CN(c1ccnc(CNc2nc(Nc3ccc4c(c3)CC(=O)N4)ncc2C(F)(F)F)n1)S(C)(=O)=O,TEC,"cell-free assay, competition with immobilised ligand",1 µM,remaining binding,100%
Cc1sc(C(=O)NC2COC2)cc1-n1cc(NC(=O)Nc2c(F)cccc2Cl)cn1,TEC,"enzyme activity, inhibitor",10 µM,remaining activity,91.1%
N#CCCc1ccc2c(c1)-c1[nH]c3ccc([N+](=O)[O-])cc3c1CC(=O)N2,TEC,cell-free assay,0.5 µM,remaining signal,120%
CN1CC(Oc2cnc(C#N)cc2-c2ccn3nc(NC(=O)C4CC4)cc3c2)C1,TEC phosphorylated,"enzyme activity, inhibitor",1 µM,inhibition,25%
O=C(N[C@@H](C1CC1)C(F)(F)F)c1cc(-c2cnn3cc(-c4ccc(F)cc4)cnc23)cs1,TEC,"enzyme activity, inhibitor, radiometric",40 nM,inhibition,0%
Cc1cnc(NC2CCOCC2)nc1-n1cnc(C(=O)NC(CN)c2cc(F)cc(Cl)c2)c1 (centres unmarked),TEC phosphorylated,"enzyme activity, inhibitor, radiometric",1 µM,remaining activity,102%
O=C(Nc1cnn(-c2csc(C(=O)NC3COC3)c2)c1)Nc1ccccc1Cl,TEC,"enzyme activity, inhibitor",5 µM,remaining activity,97.2%
O=C(O)c1cc(-c2ccc(C3CCNCC3)cc2)c2ccc(-c3ccc(C(F)(F)F)cc3)cc2c1,TEC,"cell-free assay, competition with immobilised ligand",1 µM,remaining binding,100%
Cc1ccc(C(=O)NCc2ccsc2)cc1C#Cc1cn(C(C)C)c2ncnc(N)c12,TEC phosphorylated,"enzyme activity, inhibitor",1 µM,activity vs control,107%
Nc1c(C(=O)NCc2ccc(C(=O)NCCCC3CCCCC3)cc2)cnn1-c1ccccc1,TEC,"cell-free assay, competition with immobilised ligand",0.1 µM,remaining binding,100%
O=C1NC(=O)c2cc(Nc3ccc(F)cc3)c(Nc3ccc(F)cc3)cc21,TEC,cell-free assay,0.5 µM,remaining signal,102%
CN([C@@H]1CCc2c(CC(=O)O)c3ccccc3n2C1)S(=O)(=O)c1ccc(F)cc1,TEC,"cell-free assay, competition with immobilised ligand",1 µM,remaining binding,100%
Cc1ccc(C(=O)Nc2ccc(CN3CCN(C)CC3)c(C(F)(F)F)c2)cc1C#Cc1cnc2cccnn12,TEC,enzyme activity,23.5 nM,remaining activity,84%
